According to ChEMBL document CHEMBL1221274, “Discovery and expanded SAR of 4,4-disubstituted quinazolin-2-ones as potent T-type calcium channel antagonists” (Bioorg Med Chem Lett, 2010):
Values belong to the compound of their own block, whether it stands above or below them. Calls of active or inactive are those of the source. The rule behind the calls is not given here.

Legend:
[1] = target: Voltage-dependent T-type calcium channel subunit alpha-1I (Homo sapiens) (UniProt Q9P0X4); assay: Antagonist activity at Cav3.3 alpha1i by depolarized FLIPR assay; type: functional
Sequence of Voltage-dependent T-type calcium channel subunit alpha-1I (Homo sapiens) (Q9P0X4 whole entry): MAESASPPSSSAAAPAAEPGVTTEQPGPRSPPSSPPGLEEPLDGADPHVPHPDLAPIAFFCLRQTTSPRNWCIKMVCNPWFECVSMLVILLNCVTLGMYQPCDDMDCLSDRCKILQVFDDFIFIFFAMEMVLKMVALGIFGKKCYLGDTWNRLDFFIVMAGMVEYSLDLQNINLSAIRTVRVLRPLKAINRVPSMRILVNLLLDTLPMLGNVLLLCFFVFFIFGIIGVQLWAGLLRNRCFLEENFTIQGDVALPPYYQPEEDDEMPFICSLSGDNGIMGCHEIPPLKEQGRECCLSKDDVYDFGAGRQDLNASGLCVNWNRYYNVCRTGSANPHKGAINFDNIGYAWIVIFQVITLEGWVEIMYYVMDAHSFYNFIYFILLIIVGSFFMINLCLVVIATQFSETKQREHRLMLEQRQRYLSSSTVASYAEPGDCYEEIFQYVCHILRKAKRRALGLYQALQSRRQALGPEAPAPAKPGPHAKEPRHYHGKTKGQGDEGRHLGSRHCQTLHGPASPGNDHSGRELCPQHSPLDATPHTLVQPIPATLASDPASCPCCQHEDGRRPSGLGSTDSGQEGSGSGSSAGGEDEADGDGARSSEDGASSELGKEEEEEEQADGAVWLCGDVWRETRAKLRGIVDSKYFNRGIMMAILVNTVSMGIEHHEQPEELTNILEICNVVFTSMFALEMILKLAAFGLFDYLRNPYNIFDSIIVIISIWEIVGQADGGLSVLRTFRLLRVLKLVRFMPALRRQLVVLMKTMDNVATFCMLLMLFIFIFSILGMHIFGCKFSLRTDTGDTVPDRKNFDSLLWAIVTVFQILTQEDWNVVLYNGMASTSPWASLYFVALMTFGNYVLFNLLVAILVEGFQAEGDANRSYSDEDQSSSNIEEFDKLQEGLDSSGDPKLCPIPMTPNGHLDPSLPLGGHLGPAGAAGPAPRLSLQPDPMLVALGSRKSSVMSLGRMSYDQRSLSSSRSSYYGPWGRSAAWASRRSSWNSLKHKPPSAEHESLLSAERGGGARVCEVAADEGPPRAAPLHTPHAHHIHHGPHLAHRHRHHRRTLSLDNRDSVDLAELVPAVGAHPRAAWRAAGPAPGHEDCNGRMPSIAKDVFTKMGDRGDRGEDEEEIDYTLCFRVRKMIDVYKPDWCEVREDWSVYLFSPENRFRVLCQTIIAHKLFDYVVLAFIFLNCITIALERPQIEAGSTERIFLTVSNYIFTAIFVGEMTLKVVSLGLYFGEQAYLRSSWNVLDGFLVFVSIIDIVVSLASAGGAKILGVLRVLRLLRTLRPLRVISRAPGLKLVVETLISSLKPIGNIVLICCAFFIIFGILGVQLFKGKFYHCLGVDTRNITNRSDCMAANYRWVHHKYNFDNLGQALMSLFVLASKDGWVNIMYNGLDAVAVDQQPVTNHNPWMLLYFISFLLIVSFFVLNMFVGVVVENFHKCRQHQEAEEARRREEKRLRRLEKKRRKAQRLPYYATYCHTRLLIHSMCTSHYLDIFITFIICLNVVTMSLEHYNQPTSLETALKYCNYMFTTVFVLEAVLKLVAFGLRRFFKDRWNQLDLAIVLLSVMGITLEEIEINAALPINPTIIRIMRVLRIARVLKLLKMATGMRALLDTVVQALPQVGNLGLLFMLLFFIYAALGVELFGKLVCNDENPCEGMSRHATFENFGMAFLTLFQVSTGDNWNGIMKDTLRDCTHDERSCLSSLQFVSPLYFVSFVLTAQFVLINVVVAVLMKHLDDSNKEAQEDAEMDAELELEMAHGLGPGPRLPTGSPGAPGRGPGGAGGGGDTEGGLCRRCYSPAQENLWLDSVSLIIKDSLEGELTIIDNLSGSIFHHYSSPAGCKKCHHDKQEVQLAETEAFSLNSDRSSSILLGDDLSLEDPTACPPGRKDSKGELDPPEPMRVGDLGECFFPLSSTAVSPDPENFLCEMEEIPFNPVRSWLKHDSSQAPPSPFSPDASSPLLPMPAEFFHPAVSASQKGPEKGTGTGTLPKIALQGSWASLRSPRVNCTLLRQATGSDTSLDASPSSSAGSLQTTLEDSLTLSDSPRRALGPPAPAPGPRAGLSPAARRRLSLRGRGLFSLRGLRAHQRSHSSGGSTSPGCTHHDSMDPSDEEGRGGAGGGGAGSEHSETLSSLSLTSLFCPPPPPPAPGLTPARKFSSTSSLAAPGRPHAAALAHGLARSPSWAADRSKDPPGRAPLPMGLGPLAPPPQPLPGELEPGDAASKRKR

[2] = target: T1, PXR (nuclear receptor subfamily 1 group I member 2) (Homo sapiens, UniProt O75469); assay: PXR activation relative to rifampicin at 10 uM; settings: activation
T1 sequence (O75469 whole entry): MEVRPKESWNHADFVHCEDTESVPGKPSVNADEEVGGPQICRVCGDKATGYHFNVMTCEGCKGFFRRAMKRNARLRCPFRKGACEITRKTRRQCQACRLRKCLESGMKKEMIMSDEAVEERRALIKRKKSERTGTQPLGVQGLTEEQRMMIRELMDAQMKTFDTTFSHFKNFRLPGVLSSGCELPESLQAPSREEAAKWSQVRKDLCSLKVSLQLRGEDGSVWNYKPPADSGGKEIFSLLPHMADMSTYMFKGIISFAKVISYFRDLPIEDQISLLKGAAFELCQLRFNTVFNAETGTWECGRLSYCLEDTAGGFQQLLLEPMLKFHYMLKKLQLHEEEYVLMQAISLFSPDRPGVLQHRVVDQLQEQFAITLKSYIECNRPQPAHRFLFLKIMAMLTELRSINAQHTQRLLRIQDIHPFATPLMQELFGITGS

[3] = Metabolic stability in human liver microsome assessed as compound remaining after 60 mins; type: ADME; settings: liver microsomes, read-out: Stability
Procedure, shortened: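 Human liver microsomes (0.2 mg protein/mL) incubated with test compound at 1 µM plus NADPH cofactor at 37 °C for 30 or 60 min; percent parent compound remaining measured.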

[4] = target: Voltage-dependent T-type calcium channel subunit alpha-1I (Homo sapiens) (UniProt Q9P0X4); assay: Antagonist activity at Cav3.3 alpha1i by hyperpolarized FLIPR assay; type: functional
[5] = target: T2, Nuclear receptor subfamily 1 group I member 2 (Homo sapiens, UniProt O75469); assay: PXR activation relative to rifampicin at 10 uM; settings: 10 µM
T2 sequence (O75469 whole entry): T1 sequence (O75469 whole entry)

[6] = Volume of distribution at steady state in dog; type: ADME, organism-based, Canis lupus familiaris; settings: in vivo, read-out: Vdss
[7] = Oral bioavailability in rat; type: ADME, organism-based; settings: in vivo
[8] = Oral bioavailability in monkey; type: ADME, organism-based, Macaca mulatta; settings: rhesus monkey, in vivo
Rattus norvegicus [9] = species: Rattus norvegicus; assay: Effect on rat Pgp-mediated drug transport assessed as efflux ratio of permeability from basolateral to apical over apical to basolateral side
[10] = Half life in monkey; type: ADME, organism-based, Macaca mulatta; settings: rhesus monkey, in vivo
Rattus norvegicus [11] = assay: Effect on sleep-awake pattern in rat assessed as increase in delta sleep at 10 mg/kg, po for 16 hrs; type: functional, organism-based; parameters: dose 10 mg/kg
Procedure, shortened: (§1)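 Crossover rat study over seven days, n = 7 male rats. ECoG and EMG recorded for 16 h and scored as active wake, light sleep, delta sleep or REM, as minutes per 30 min bin (±SEM). Each time point compared by linear mixed-effects ANOVA.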

Cytochrome P450 3A4 = Cytochrome P450 3A4 (Homo sapiens, UniProt P08684); assay: Inhibition of CYP3A4; type: ADME; settings: TDE = time-dependent effect
Sequence of Cytochrome P450 3A4 (P08684 whole entry): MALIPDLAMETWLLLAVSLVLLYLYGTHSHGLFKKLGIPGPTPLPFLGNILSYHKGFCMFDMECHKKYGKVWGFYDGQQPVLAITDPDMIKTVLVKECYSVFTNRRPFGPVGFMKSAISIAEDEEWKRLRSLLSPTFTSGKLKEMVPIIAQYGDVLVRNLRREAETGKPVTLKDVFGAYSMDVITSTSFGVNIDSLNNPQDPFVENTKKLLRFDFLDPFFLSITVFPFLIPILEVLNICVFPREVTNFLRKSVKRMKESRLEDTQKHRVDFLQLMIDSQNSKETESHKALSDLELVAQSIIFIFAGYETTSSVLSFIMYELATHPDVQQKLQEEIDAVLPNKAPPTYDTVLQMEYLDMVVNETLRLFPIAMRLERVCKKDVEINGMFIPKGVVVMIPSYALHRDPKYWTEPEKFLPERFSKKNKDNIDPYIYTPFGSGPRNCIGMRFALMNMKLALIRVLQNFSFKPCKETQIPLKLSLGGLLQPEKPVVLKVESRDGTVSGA

[12] = Plasma clearance in monkey; type: ADME, organism-based, Macaca mulatta; settings: rhesus monkey
[13] = Half life in rat; type: ADME, organism-based; settings: in vivo
[14] = Plasma clearance in dog; type: ADME, organism-based, Canis lupus familiaris
[15] = Half life in dog; type: ADME, organism-based, Canis lupus familiaris; settings: in vivo
[16] = Plasma protein binding in rat; type: ADME, cell-free; settings: read-out: PPB (converted)
[17] = Volume of distribution at steady state in rat; type: ADME, organism-based; settings: in vivo, read-out: Vdss
Homo sapiens [18] = species: Homo sapiens; assay: Effect on human Pgp-mediated drug transport assessed as efflux ratio of permeability from basolateral to apical over apical to basolateral side
[19] = Plasma clearance in rat; type: ADME, organism-based
Rattus norvegicus [20] = assay: Effect on sleep-awake pattern in rat assessed as decrease in REM sleep at 10 mg/kg, po for 16 hrs; type: functional, organism-based; parameters: dose 10 mg/kg; procedure, shortened: as §1
Rattus norvegicus [21] = assay: Antiepileptic activity in […] rat assessed as inhibition of total seizures at 10 mg/kg, po after 4 hrs; type: functional
Procedure, shortened: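 Seizure suppression measured by EEG in WAG/Rij rats (absence epilepsy model) after oral dosing; total seizure time scored 4 h post dose and expressed as percent inhibition.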

Rattus norvegicus [22] = assay: Effect on sleep-awake pattern in rat assessed as decrease in active awake at 10 mg/kg, po for 16 hrs; type: functional, organism-based; parameters: dose 10 mg/kg; procedure, shortened: as §1
Homo sapiens [23] = species: Homo sapiens; assay: Plasma protein binding in human; settings: read-out: PPB (converted)
[24] = Volume of distribution at steady state in monkey; type: ADME, organism-based, Macaca mulatta; settings: rhesus monkey, in vivo; read-out: Vdss

Structure (SMILES): CCCC1(c2cccc(-c3ccnn3C)c2)c2cc(Cl)ccc2NC(=O)N1CC(F)(F)F (centres undefined)
Activity [1]: 318 nM

Structure (SMILES): CCCC1(c2cccc(N3CCOCC3)c2)c2cc(Cl)ccc2NC(=O)N1CC(F)(F)F (centres undefined)
Activity [1]: 161 nM

Structure (SMILES): O=C1Nc2ccc(F)c(F)c2C(CCF)(c2ccc(F)cc2)N1CC(F)(F)F (centres undefined)
Activity [1]: 17 nM
remaining at 1 h [3]: 66%
activation at 10 µM [2]: 53%

Structure (SMILES): CCC1(c2ccc(F)cc2)c2c(ccc(F)c2F)N(Cc2c(C)noc2C)C(=O)N1CC(F)(F)F (centres undefined)
Activity [1]: 1830 nM

Structure (SMILES): CCCC1(c2ccc(OC)cc2)c2cc(Cl)ccc2NC(=O)N1CC(F)(F)F (centres undefined)
Activity [1]: 879 nM

Structure (SMILES): N#CC1(c2ccc(F)cc2)c2c(ccc(F)c2F)NC(=O)N1CC(F)(F)F (centres undefined)
Activity [1]: 290 nM

Structure (SMILES): CC(C)(C)C1(c2ccccc2)c2cc(F)ccc2NC(=O)N1CC(F)(F)F (centres undefined)
Activity [1]: 757 nM
activation at 10 µM [2]: 44%

Structure (SMILES): O=C1Nc2ccc(Cl)cc2C(CC(F)F)(c2ccc(F)cc2)N1CC(F)(F)F (single isomer, unassigned; 31B)
Activity [1]: 469 nM

Structure (SMILES): O=C1Nc2ccc(F)c(F)c2C(CCO)(c2ccc(F)cc2)N1CC(F)(F)F (centres undefined)
Activity [1]: 3090 nM

Structure (SMILES): CCCCC1(C2CC2)c2cc(Cl)ccc2NC(=O)N1CC(F)(F)F (centres undefined)
Activity [1]: 111 nM

Structure (SMILES): CCCC1(c2cccc(-c3nccs3)c2)c2cc(Cl)ccc2NC(=O)N1CC(F)(F)F (centres undefined)
Activity [1]: 62 nM

Structure (SMILES): CCCC1(c2ccc(F)cc2)c2cc(Cl)ccc2NC(=O)N1CC(F)(F)F (single isomer, unassigned; 24B)
Activity [1]: 1320 nM

Structure (SMILES): CCC1(c2ccccc2)c2cc(Cl)ccc2NC(=O)N1C (centres undefined)
Activity [1]: 847 nM
Activity [4]: 2170 nM

Structure (SMILES): CCCC1(c2ccc(F)cc2)c2cc(Cl)ccc2NC(=O)N1CC(F)(F)F (single isomer, unassigned; 24A)
Activity [1]: 25 nM

Structure (SMILES): CCCC1(c2cccc(OC)c2)c2cc(Cl)ccc2NC(=O)N1CC(F)(F)F (centres undefined)
Activity [1]: 171 nM

Structure (SMILES): O=C1Nc2ccc(Cl)cc2C(CCF)(c2ccc(F)cc2)N1CC(F)(F)F (single isomer, unassigned; 30A)
Activity [1]: 42 nM

Structure (SMILES): O=C1Nc2ccc(Cl)cc2C(CC(F)F)(c2ccc(F)cc2)N1CC(F)(F)F (single isomer, unassigned; 31A)
Activity [1]: 60 nM

Structure (SMILES): CCC(C)C1(C2CC2)c2cc(Cl)ccc2NC(=O)N1CC(F)(F)F (centres undefined)
Activity [1]: 447 nM

Structure (SMILES): N#Cc1ccc([C@@]2(C3CC3)c3cc(Cl)ccc3NC(=O)N2CC(F)(F)F)cc1
Activity [1]: 14 nM
Activity [4]: 590 nM

Structure (SMILES): CCCC1(c2cccc(Oc3ccccn3)c2)c2cc(Cl)ccc2NC(=O)N1CC(F)(F)F (centres undefined)
Activity [1]: 73 nM

Structure (SMILES): O=C1Nc2ccc(Cl)cc2C(CCF)(c2ccc(F)cc2)N1CC(F)(F)F (single isomer, unassigned; 30B)
Activity [1]: 905 nM

Structure (SMILES): CCC1(c2ccc(F)cc2)c2c(ccc(F)c2F)N(CCOC)C(=O)N1CC(F)(F)F (centres undefined)
Activity [1]: 53 nM
activation at 10 µM [2]: 70%

Structure (SMILES): O=C1Nc2ccc(F)c(F)c2C(CC(F)F)(c2ccc(F)cc2)N1CC(F)(F)F (centres undefined)
Vd [6]: 3.6 L/kg
bioavailability [7]: 15%
bioavailability [8]: 15%
Activity [1]: 14 nM
Ratio (Rattus norvegicus [9]): 1.5
half-life [10]: 5.8 h
Activity (Rattus norvegicus [11]): Active
inhibition (INH) (Cytochrome P450 3A4): tde
remaining at 1 h [3]: 68%
clearance [12]: 23 mL/min/kg
half-life [13]: 1.6 h
clearance [14]: 10.5 mL/min/kg
half-life [15]: 5.9 h
fraction unbound [16]: 0.021
Vd [17]: 6.7 L/kg
Ratio (Homo sapiens [18]): 1.2
clearance [19]: 55 mL/min/kg
Activity (Rattus norvegicus [20]): Active
inhibition in vivo at 10 mg/kg (Rattus norvegicus [21]): 70%
Activity (Rattus norvegicus [22]): Active
fraction unbound (Homo sapiens [23]): 0.015
Vd [24]: 9.8 L/kg
activation at 10 µM [2]: 35%

Now from value to compound:

Activity [1]: 6 nM
activation at 10 µM [2]: 73%
Structure (SMILES): CCCC1(c2ccc(F)cc2)c2c(ccc(F)c2F)NC(=O)N1CC(F)(F)F (centres undefined)

Activity [1]: 657 nM
activation at 10 µM [2]: 91%
Structure (SMILES): CCC1(c2ccccc2)c2c(F)ccc(F)c2NC(=O)N1CC(F)(F)F (centres undefined)

Activity [1]: 141 nM
Structure (SMILES): CCC1(c2ccc(F)c(F)c2)c2cc(Cl)ccc2NC(=O)N1CC(F)(F)F (centres undefined)

activation at 10 µM [2]: 74%
Structure (SMILES): CCC1(c2ccccc2)c2cc(F)ccc2NC(=O)N1CC(F)(F)F (single isomer, unassigned; 35B) [listing 1 of 2 here]

Activity [1]: 2040 nM
Structure (SMILES): CCC1(c2ccccc2)c2c(ccc(F)c2F)NC(=O)N1CC(F)(F)F (stereo in doubt; 36B)

Activity [1]: 87 nM
Structure (SMILES): C=CCC1(c2ccccc2)c2cc(Cl)ccc2NC(=O)N1CC(F)(F)F (centres undefined)

Activity [1]: 25 nM
activation at 10 µM [2]: 58%
Structure (SMILES): CCC1(c2ccc(F)cc2)c2cc(F)ccc2NC(=O)N1CC(F)(F)F (centres undefined)

Activity [1]: 3880 nM
Structure (SMILES): CCC1(c2ccccc2)c2cc(Cl)ccc2NC(=O)N1CC(F)(F)F (single isomer, unassigned; 21B)

Activity [1]: 20 nM
Structure (SMILES): CCC1(c2ccccc2)c2c(ccc(F)c2F)NC(=O)N1CC(F)(F)F (single isomer, unassigned) [listing 1 of 2 here]

Activation [5]: 63%
Structure (SMILES): CCC1(c2ccccc2)c2cc(F)ccc2NC(=O)N1CC(F)(F)F (single isomer, unassigned; 35A) [listing 1 of 2 here]

Activity [1]: 16 nM
remaining at 1 h [3]: < 1%
activation at 10 µM [2]: 52%
Structure (SMILES): CCC1(c2ccc(F)cc2)c2c(ccc(F)c2F)NC(=O)N1CC(F)(F)F (centres undefined)

Activity [1]: 111 nM
activation at 10 µM [2]: 83%
Structure (SMILES): CCC1(c2ccccc2)c2c(F)cccc2NC(=O)N1CC(F)(F)F (centres undefined)

Activity [1]: 38 nM
activation at 10 µM [2]: 49%
Structure (SMILES): CCCC1(c2ccccc2)c2cc(F)ccc2NC(=O)N1CC(F)(F)F (centres undefined)

Activity [1]: 61 nM
Activity [4]: 239 nM
Structure (SMILES): CC[C@]1(c2ccc(F)cc2)c2cc(Cl)ccc2NC(=O)N1CC(F)(F)F

Activity [1]: 3740 nM
Structure (SMILES): CCC1(c2ccccc2)c2cc(F)ccc2NC(=O)N1CC(F)(F)F (single isomer, unassigned; 35B) [listing 2 of 2 here]

Activity [1]: 71 nM
Structure (SMILES): CCC1(c2ccccc2)c2cc(Cl)ccc2NC(=O)N1CC(F)(F)F (single isomer, unassigned; 21A)

Activity [1]: 50 nM
Structure (SMILES): CCC1(c2ccccc2)c2cc(F)ccc2NC(=O)N1CC(F)(F)F (single isomer, unassigned; 35A) [listing 2 of 2 here]

Activity [1]: 132 nM
activation at 10 µM [2]: 61%
Structure (SMILES): CCC1(c2ccccc2)c2c(ccc(Cl)c2F)NC(=O)N1CC(F)(F)F (centres undefined)

activation at 10 µM [2]: 48%
Structure (SMILES): CCC1(c2ccccc2)c2c(ccc(F)c2F)NC(=O)N1CC(F)(F)F (single isomer, unassigned) [listing 2 of 2 here]
